According to ChEMBL document CHEMBL3808334, “Synthesis and in vitro evaluation of novel triazine analogues as anticancer agents and their interaction studies with bovine serum albumin” (Eur J Med Chem, 2016):

Legend:
Format in all cases: functional
[1] = Growth inhibition of human RXF393 cells assessed as cell growth at 10^-6 M incubated for 48 hrs by sulforhodamine B assay; conditions: RXF 393, 48 h, read-out: Activity
[2] = Growth inhibition of human DU145 cells assessed as cell growth at 10^-5 M incubated for 48 hrs by sulforhodamine B assay; conditions: DU-145, 48 h, read-out: Activity
Procedure, shortened: (§1)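 Cells seeded at 5,000–40,000/well according to doubling time and preincubated 24 h at 37 °C, 5% CO2. Time-zero plates were TCA-fixed. DMSO concentrate was diluted in medium with 50 µg/ml gentamicin to give five concentrations (10-fold or ½ log steps), then exposed 48 h. Cells were TCA-fixed, stained with 0.4% SRB and read at 515 nm. Percent growth was taken against time-zero and control; GI50, TGI and LC50 derived.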

[3] = tested on: K562; assay: Growth inhibition of human K562 cells assessed as cell growth at 10^-6 M incubated for 48 hrs by sulforhodamine B assay; conditions: K562, 48 h, read-out: Activity
[4] = Growth inhibition of human SF539 cells assessed as cell growth at 10^-4 M incubated for 48 hrs by sulforhodamine B assay; conditions: SF-539, 48 h, read-out: Activity
[5] = Growth inhibition of human SNB19 cells assessed as cell growth at 10^-5 M incubated for 48 hrs by sulforhodamine B assay; conditions: SNB-19, 48 h, read-out: Activity
[6] = tested on: NCI-H322M; assay: Growth inhibition of human NCI-H322M cells assessed as cell growth at 10^-7 M incubated for 48 hrs by sulforhodamine B assay; conditions: read-out: Activity
[7] = tested on: NCI/ADR-RES; assay: Growth inhibition of human NCI/ADR-RES cells assessed as cell growth at 10^-7 M incubated for 48 hrs by sulforhodamine B assay; conditions: read-out: Activity
[8] = tested on: SN12C; assay: Growth inhibition of human SN12C cells assessed as cell growth at 10 uM incubated for 48 hrs by sulforhodamine B assay; conditions: read-out: Activity
[9] = Growth inhibition of human DU145 cells incubated for 48 hrs by sulforhodamine B assay; conditions: DU-145, 48 h; procedure, shortened: as §1
[10] = Growth inhibition of human Hs 578T cells assessed as cell growth at 10^-4 M incubated for 48 hrs by sulforhodamine B assay; conditions: read-out: Activity
[11] = Growth inhibition of human colon cancer cells incubated for 48 hrs by sulforhodamine B assay; conditions: Cancer cell lines
[12] = Growth inhibition of human SW620 cells assessed as cell growth at 10^-5 M incubated for 48 hrs by sulforhodamine B assay; conditions: SW-620, 48 h, read-out: Activity
[13] = tested on: U-251; assay: Growth inhibition of human U251 cells incubated for 48 hrs by sulforhodamine B assay; conditions: U-251, 48 h
Procedure, shortened: (§2)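 Cells were plated at 5,000–40,000 per well according to doubling time and preincubated 24 h at 37 °C in 5% CO2; time-zero plates were then TCA-fixed. Five concentrations (10-fold or ½-log dilutions, DMSO stock) were incubated 48 h. Cells were TCA-fixed, stained with 0.4% SRB and read at 515 nm. GI50 was taken where [(Ti−Tz)/(C−Tz)]×100 = 50.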

[14] = tested on: NCI-H322M; assay: Growth inhibition of human NCI-H322M cells assessed as cell growth at 10^-8 M incubated for 48 hrs by sulforhodamine B assay; conditions: read-out: Activity
[15] = tested on: NCI-H522; assay: Growth inhibition of human NCI-H522 cells assessed as cell growth at 10^-7 M incubated for 48 hrs by sulforhodamine B assay; conditions: NCI-H522, 48 h, read-out: Activity
[16] = tested on: M14; assay: Growth inhibition of human M14 cells assessed as cell growth at 10^-5 M incubated for 48 hrs by sulforhodamine B assay; conditions: M14, 48 h, read-out: Activity
[17] = Growth inhibition of human TK10 cells assessed as cell growth at 10^-6 M incubated for 48 hrs by sulforhodamine B assay; conditions: TK-10, 48 h, read-out: Activity
[18] = Growth inhibition of human prostate cancer cells incubated for 48 hrs by sulforhodamine B assay; conditions: Cancer cell lines
[19] = Growth inhibition of human RXF393 cells assessed as cell growth at 10^-4 M incubated for 48 hrs by sulforhodamine B assay; conditions: RXF 393, 48 h, read-out: Activity
[20] = Growth inhibition of human HOP92 cells assessed as cell growth at 10^-6 M incubated for 48 hrs by sulforhodamine B assay; conditions: HOP-92, 48 h, read-out: Activity
[21] = Growth inhibition of human TK10 cells assessed as cell growth at 10^-8 M incubated for 48 hrs by sulforhodamine B assay; conditions: TK-10, 48 h, read-out: Activity
[22] = tested on: MDA-MB-468; assay: Growth inhibition of human MDA-MB-468 cells assessed as cell growth at 10^-4 M incubated for 48 hrs by sulforhodamine B assay; conditions: MDA-MB-468, 48 h, read-out: Activity
[23] = Growth inhibition of human Hs 578T cells assessed as cell growth at 10^-7 M incubated for 48 hrs by sulforhodamine B assay; conditions: read-out: Activity
[24] = Growth inhibition of human ovarian cancer cells incubated for 48 hrs by sulforhodamine B assay; conditions: Cancer cell lines
[25] = tested on: SK-MEL-2; assay: Growth inhibition of human SK-MEL-2 cells assessed as cell growth at 10^-7 M incubated for 48 hrs by sulforhodamine B assay; conditions: SK-MEL-2, 48 h, read-out: Activity
[26] = tested on: NCI-H226; assay: Growth inhibition of human NCI-H226 cells assessed as cell growth at 10^-5 M incubated for 48 hrs by sulforhodamine B assay; conditions: NCI-H226, 48 h, read-out: Activity
[27] = tested on: SR; assay: Growth inhibition of human SR cells incubated for 48 hrs by sulforhodamine B assay; procedure, shortened: as §2
[28] = Growth inhibition of human LOXIMVI cells assessed as cell growth at 10^-4 M incubated for 48 hrs by sulforhodamine B assay; conditions: LOX IMVI, read-out: Activity
[29] = tested on: SN12C; assay: Growth inhibition of human SN12C cells assessed as cell growth at 10^-7 M incubated for 48 hrs by sulforhodamine B assay; conditions: read-out: Activity
[30] = tested on: SK-MEL-5; assay: Growth inhibition of human SK-MEL-5 cells incubated for 48 hrs by sulforhodamine B assay; conditions: SK-MEL-5, 48 h; procedure, shortened: as §2
[31] = read-out: pLC50 (the source's name) (converted)
[32] = read-out: LC50 (the source's name)

c1ccc2[nH]c(-c3ccc(Nc4nc(N5CCCCC5)nc(N5CCOCC5)n4)cc3)nc2c1
growth at 1 µM [1]: 46% | growth at 10 µM [2]: 23% | growth at 1 µM [3]: 109% | growth at 100 µM [4]: -76% | growth at 10 µM [5]: 13% | growth at 0.1 µM [6]: 97% | growth at 0.1 µM [7]: 98% | growth at 10 µM [8]: 52.4% | LC50 (50% net cell kill) [9]: > 100 µM | GI50 ([9]; read-out: GI50): 4.28 µM | TGI ([9]; read-out: TGI): > 100 µM | GI50 ([9]; read-out: pGI50 (converted)): 4.27 µM | CC50 [9, 31]: > 100 µM | TGI ([9]; read-out: pTGI (converted)): > 100 µM | growth at 100 µM [10]: -12% | GI50 [11]: 2430 nM | TGI [11]: 5.52 µM | CC50 [11, 32]: 30.2 µM | growth at 10 µM [12]: -29% | GI50 ([13]; read-out: GI50): 2180 nM | CC50 [13, 32]: 76.8 µM | TGI ([13]; read-out: TGI): 10 µM | GI50 ([13]; read-out: pGI50 (converted)): 2190 nM | CC50 [13, 31]: 77.6 µM | TGI ([13]; read-out: pTGI (converted)): 10 µM | growth at 0.01 µM [14]: 90% | growth at 0.1 µM [15]: 97% | growth at 10 µM [16]: -45% | growth at 1 µM [17]: 105% | GI50 [18]: 3.67 µM | TGI [18]: 9.13 µM | CC50 [18, 32]: > 100 µM | growth at 100 µM [19]: -46% | growth at 1 µM [20]: 95% | growth at 0.01 µM [21]: 96% | growth at 100 µM [22]: -31% | growth at 0.1 µM [23]: 94% | GI50 [24]: 3.46 µM | TGI [24]: 22.6 µM | CC50 [24, 32]: 26.9 µM | growth at 0.1 µM [25]: 102% | growth at 10 µM [26]: 12% | GI50 ([27]; read-out: GI50): 731 nM | CC50 [27, 32]: > 100 µM | TGI ([27]; read-out: TGI): 5.73 µM | GI50 ([27]; read-out: pGI50 (converted)): 724 nM | CC50 [27, 31]: > 100 µM | TGI ([27]; read-out: pTGI (converted)): 5.75 µM | growth at 100 µM [28]: -65% | growth at 0.1 µM [29]: 94% | GI50 ([30]; read-out: GI50): 1780 nM | CC50 [30, 32]: 6.11 µM | TGI ([30]; read-out: TGI): 3.3 µM | GI50 ([30]; read-out: pGI50 (converted)): 1780 nM | CC50 [30, 31]: 6.17 µM | TGI ([30]; read-out: pTGI (converted)): 3.31 µM
